The list is not random: actives were taken first. Their share in the collection is about 1.8%.
MIN6 prolif-1 – induces beta-cell replication in MIN6 cells; proliferation, % at 10 µM; 0.29% of 330,000 active; MIN6 cells proliferation, ATPlite luminescence, 48 h; cells starved in 0.2% serum; 100% = growth in 10% serum;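 active = compounds whose signal lies at least 3.5 SD above the mean of all wells on their plate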;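 also: 0% = DMSO-treated cells in low-serum medium and 100% = 10% serum control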
DAGLB inh – diacylglycerol lipase beta (human) inhibition; inhibition, % at 5.17 µM; 0.059% of 340,000 active; Q8NCG7; HEK293T DAGLB membrane lysate, EnzChek fluorogenic substrate; AID 504411; in the data active = inhibition above about 34%;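 also: 0% = enzyme with vehicle and 100% = wells lacking enzyme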
Target sequence (Q8NCG7 whole entry, looked up): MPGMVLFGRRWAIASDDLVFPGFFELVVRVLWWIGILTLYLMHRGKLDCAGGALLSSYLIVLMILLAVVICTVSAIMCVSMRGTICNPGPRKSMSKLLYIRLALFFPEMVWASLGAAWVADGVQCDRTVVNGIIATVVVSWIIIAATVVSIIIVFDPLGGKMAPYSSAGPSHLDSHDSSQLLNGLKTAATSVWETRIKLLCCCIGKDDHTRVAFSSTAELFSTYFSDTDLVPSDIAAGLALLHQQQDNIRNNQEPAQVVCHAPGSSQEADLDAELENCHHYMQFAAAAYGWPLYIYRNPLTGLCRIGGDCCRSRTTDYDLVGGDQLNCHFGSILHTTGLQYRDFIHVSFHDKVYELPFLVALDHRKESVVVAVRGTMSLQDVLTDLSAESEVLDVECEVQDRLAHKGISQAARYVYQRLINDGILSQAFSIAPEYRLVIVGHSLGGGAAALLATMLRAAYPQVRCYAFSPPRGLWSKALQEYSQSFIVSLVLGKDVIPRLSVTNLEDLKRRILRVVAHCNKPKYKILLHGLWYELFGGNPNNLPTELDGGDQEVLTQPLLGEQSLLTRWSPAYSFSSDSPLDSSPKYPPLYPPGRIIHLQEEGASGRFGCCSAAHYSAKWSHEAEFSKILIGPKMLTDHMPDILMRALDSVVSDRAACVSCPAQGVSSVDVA
SKN-1 inh – inhibitors of C. elegans SKN-1; C. elegans VP596 Pgst-4::GFP/RFP ratio, acrylamide-induced, 24 h; inhibition, % at 21.8 µM; 0.49% of 360,000 active;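 active = interference check ratio from 0.5 to 1.5 plus GFP to RFP signal ratio inhibition reaching or exceeding a fixed threshold, cut at about 30% in these data, passing the limit was not always enough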
MsrA inh – bovine MsrA inhibition | purified bovine MsrA, absorbance read-out | inhibition, % at 15.5 µM | 0.75% of 360,000 active | AID 651718;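 also: 0% = vehicle wells with enzyme and 100% = reference inhibitor wells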
MT1-MMP act inh – inhibitors of human MT1-MMP activation. P50281. HT1080 RFP-PRO-GFP cells, GFP/RFP ratio fluorescence, overnight; percent of plate control window, DMSO zero. GFP/RFP ratio change, % at 20 µM. 0.061% of 360,000 active;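 active = GFP/RFP ratio change of at least 30% with cell ATP level not reduced by more than half and red fluorescence within 50% of control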
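Assay system – RFP-PRO-GFP reporter HT1080 cells · Compound dosing – single dose of 20 µM compound, 1% DMSO final · Incubation – overnight compound exposure at 37 °C · Measure – GFP/RFP fluorescence ratio · Benchmarks – DMSO wells and RFP-L50D-GFP cells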
MsrA act – bovine methionine sulfoxide reductase A activation; 0.3% of 360,000 active; activation, % at 10.6 µM; purified bovine MsrA, absorbance read-out; in the data active = activation above about 7.5%;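 also: 0% = vehicle and 100% = reference activator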
MIN6 prolif-2 – confirmation of inducers of beta-cell replication in MIN6 cells; shares compounds with MIN6 prolif-1; MIN6 beta-cell proliferation, ATPlite luminescence, 48 h; cells kept in 0.2% serum; scaled between 0.2% and 10% serum; proliferation increase, % at 50 µM; 920 tested, under 10 active; AID 463095;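 active = proliferation increase above 40% at any of the four tested concentrations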
DAGLB inh conf – DAGLB (human) inhibition, confirmation screen. shares compounds with DAGLB inh. HEK293T DAGLB membrane lysate, EnzChek fluorogenic substrate. inhibition, % at 5.17 µM. 73% of 190 active;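 active = mean inhibition over triplicate wells above a set limit taken from the primary lipase screen, cut at about 34% in these data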;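 also: 0% = DAGLB with DMSO and 100% = wells lacking DAGLB enzyme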
MsrA activ conf – confirmation of bovine methionine sulfoxide reductase A activators. shares compounds with MsrA act. purified bovine MsrA, absorbance read-out. activation, % at 10.6 µM. 12% of 1,000 active; in the data active = activation above about 4%;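 also: enzyme coupled to thioredoxin and thioredoxin reductase with NADPH; 0% = vehicle wells and 100% = reference activator wells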
MsrA conf – confirmation of bovine MsrA inhibitors; shares compounds with MsrA inh; purified bovine MsrA, absorbance read-out; inhibition, % at 15.5 µM; 41% of 2,300 active;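 also: coupled to thioredoxin reductase with NADPH and selenocystamine and DMSO as substrate; 0% = vehicle only and 100% = full effect of reference inhibitor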
* marks the source's active call; other numbers are inactive results; . = no result shown. Rule as the data show it, unless noted: active = inhibition above about 4.5%; inactive = the rest.

SMILES | MIN6 prolif-1 | DAGLB inh | SKN-1 inh | MsrA inh | MT1-MMP act inh | MsrA act | DAGLB inh conf | others
O=C(CSc1nc2ccccc2o1)N1CCCC1 | -2 | 49* | 6 | 1 | 2 | -7 | 1
CCOc1ccc(C(CC(=O)O)NC(=O)C(CC)c2ccccc2)cc1 (stereo not drawn) | 2 | -1 | 9 | 1 | -1 | -1 | .
CC(C)CCCCCCCCc1cccc(O)c1C(=O)O | . | . | . | -1 | . | . | .
CC(=O)C1=C(C)N(Cc2ccc(Cl)cc2)C(=S)NC1c1cccc(Br)c1 (stereo not drawn) | . | . | . | 1 | . | . | .
O=C1NC(=Nc2ccccc2Cl)S/C1=C\c1cccc([N+](=O)[O-])c1O | -5 | 36* | -9 | 1 | 2 | -4 | 32
Cc1ccc(C)c(NC(=O)/C(C#N)=C/c2cn(CC(=O)NCc3ccco3)c3ccccc23)c1 | -7 | 46* | 4 | 0 | -8 | 1 | 48*
Cc1ccc(-n2nnnc2CNC(=O)C2CC(=O)N(c3ccc(F)cc3)C2)cc1C (stereo not drawn) | 12* | -1 | -6 | -1 | 0 | 7.7* | . | MIN6 prolif-2=1;MsrA activ conf=-1
COc1cccc(C(=O)N(Cc2cccs2)C2CCS(=O)(=O)C2)c1 (stereo not drawn) | 0 | -4 | 5 | -1 | -2 | -1 | .
CC(=O)C1=C(C)NC(=S)NC1c1ccc(F)cc1 (stereo not drawn) | . | . | . | 1 | . | . | .
COc1ccc(/C=N/Nc2cc(C)nc(NS(=O)(=O)c3ccc(C)cc3)n2)cc1 | -1 | 4 | 8 | 3 | -6 | -2 | .
CC(=O)C1=C(O)C(=O)N(c2cc(C(C)(C)C)on2)C1c1ccc(Br)cc1 (stereo not drawn) | -3 | 46* | -1 | 4.9* | 13 | 1 | 42* | MsrA conf=2
COc1ccc(OC)c(C(C(=O)NC2CCCCC2)N(C(=O)c2snc(C(N)=O)c2N)c2ccccc2OC)c1 (stereo not drawn) | 7 | 1 | 10 | 0 | 2 | -11 | .
COc1ccc(CC(=O)N2CCN(c3ccc(C4=NNC(=O)CC4C)cc3)CC2)cc1 (stereo not drawn) | 4.6* | 1 | 28 | 4.8* | 4 | -3 | . | MIN6 prolif-2=-1;MsrA conf=2
CN1CCN(C(=O)c2ccc(-c3cnn(C)c3)c3ccoc23)CC1 | . | . | 0 | . | 0 | -6 | .
CCc1nnc(NC(=O)CCC(=O)NC2CC2)s1 | -2 | 1 | 19 | 0 | 1 | 3 | .
Cc1ccccc1-c1ccc2c(c1)[C@@H]1C[C@H]3[C@@H](CN1CC2)[C@H](C)ON3C | . | . | . | 3 | . | . | .
COC(=O)C1=C(C)N(Cc2ccc(C(F)(F)F)cc2)C(=NCc2ccc(C(F)(F)F)cc2)NC1c1ccc(F)cc1 (stereo not drawn) | . | . | . | -2 | . | . | .
CC1(C)CC(=O)C2=C(C1)c1c(ccc3ccccc13)NC2c1cc([N+](=O)[O-])cc([N+](=O)[O-])c1O (stereo not drawn) | -5 | 42* | 3 | 4 | -1 | -5 | 39*
CCn1c(C)nc2cc(C(=O)N/N=C/c3ccc(OC)cc3)ccc21 | 7.8* | . | 2 | 4 | 4 | -16 | . | MIN6 prolif-2=3
COC(=O)[C@@]1(Cc2ccc(F)cc2)[C@H]2c3cc(C(=O)N(C)C)n(CCN4CCOCC4)c3C[C@H]2CN1C(=O)c1ccccc1 | . | . | 10 | -1 | 0 | -2 | .
CCOc1ccc2c(c1)-c1c(ssc1=S)C(C)(C)N2 | -3 | 39* | 15 | . | 19 | -1 | 35*
O=C(O)CSc1cc(NS(=O)(=O)c2ccc(Cl)cc2)c2ccccc2c1O | . | -8 | 14 | 9.5* | -10 | 7.8* | . | MsrA activ conf=0;MsrA conf=0
COc1cc(CNc2cccc3c2S(=O)(=O)N([C@H](C)c2ccccc2)C[C@@H](COCc2ccccc2)O3)cc(OC)c1OC | . | . | . | 1 | . | . | .
Nc1[nH]c(C(=O)c2ccccc2)c(-c2ccc3ccccc3c2)c1C(=O)NCc1ccc(-c2ccccc2)cc1 | . | . | . | 0 | . | . | .
COC(=O)c1cc2c(c3c4cc(C#N)ccc4n(S(=O)(=O)c4ccc(C)cc4)c13)C(=O)N(C)C2 | . | . | . | -1 | . | . | .
SMILES | MIN6 prolif-1 | DAGLB inh | SKN-1 inh | MsrA inh | MT1-MMP act inh | MsrA act | DAGLB inh conf | others
CCN(CC)S(=O)(=O)c1ccc2c3c(cccc13)C(=O)N2 | 11* | 2 | 20 | 1 | 1 | -2 | . | MIN6 prolif-2=0
c1ccc2cc(CSCc3nc4ccccc4[nH]3)ccc2c1 | 0 | -12 | 31 | -1 | 6 | -2 | .
CC1CCCC(NC(=O)Nc2cccs2)C1C (stereo not drawn) | -1 | 0 | 1 | 1 | 1 | 8.9* | . | MsrA activ conf=-3
Cc1cc(N2CCN(CC(C)(C)O)C[C@H]2C)ccc1N1CCN(Cc2ccccc2)[C@H](C)C1 | . | . | . | 2 | . | . | .
COc1ccc(/C=N/NC2=NS(=O)(=O)c3ccccc32)cc1OC(C)=O | 4 | 1 | -6 | 5.4* | -5 | 15* | . | MsrA activ conf=-4;MsrA conf=4
O=C(CN1C(=O)c2ccc([N+](=O)[O-])cc2C1=O)NCCC1=CCCCC1 | 4 | 1 | 7 | -1 | 4 | 0 | .
COc1ccccc1N(C(=O)c1snc(C(N)=O)c1N)C(C(=O)NC1CCCCC1)c1cccc(OC)c1OC (stereo not drawn) | 25* | -2 | 13 | 1 | -14 | -5 | . | MIN6 prolif-2=-6
Cc1ccc(NC(=O)Nc2cccnc2)cc1NC(=O)Nc1cccnc1 | -5 | 37* | 29 | -1 | 1 | -1 | 32
CCCCc1n[nH]c2c1/C(=N/OCC)CC(C)(C)C2 | 9.1* | . | -4 | 19* | -1 | -2 | . | MIN6 prolif-2=-6;MsrA conf=13*
Cc1ccc(C)c(NC2=C(Cl)C(=O)OC2OC(=O)c2ccco2)c1 (stereo not drawn) | -4 | 40* | 13 | -1 | -2 | -1 | 34
CC(C)OC1=CC(=O)OC(c2cccc(Cl)c2)C1 (stereo not drawn) | . | . | 0 | 1 | 2 | . | .
O=C(CCNC(=O)N1CC(=O)Nc2ccccc21)Nc1ccc(F)c(Cl)c1 | 4.9* | 0 | -11 | 1 | 3 | -2 | . | MIN6 prolif-2=-2
Cc1cc(C)c(C)c(S(=O)(=O)Nc2ccccc2C(=O)NCCCN2CCOCC2)c1C | 8.2* | -1 | -1 | -1 | -3 | -3 | . | MIN6 prolif-2=-6
COc1cccc(/C=N/NC(=O)CO/N=C(\C)c2cccs2)c1OC | 4.6* | -6 | 10 | -1 | 3 | -2 | . | MIN6 prolif-2=0
O=C(NCC(=O)N(CC1CCCO1)C(C(=O)NC1CCCCC1)c1cccnc1)c1cccs1 (stereo not drawn) | -2 | -1 | -6 | 0 | 4 | -1 | .
CCCNCc1nnc(-c2ccccc2Cl)o1 | -3 | -3 | 1 | 2 | 0 | -4 | .
Cc1ccc(Cl)cc1NC1=C/C(=N\S(=O)(=O)c2cccs2)c2ccccc2C1=O | -6 | 43* | 8 | 5.6* | -15 | 2 | 46* | MsrA conf=8.2*
